# A selection: hits, their analogues and other compounds. The true share with any hit is near 3.1%.
# KCNQ1 block: inhibitors of human KCNQ1 channel, primary screen, cell-based, thallium flux, high-throughput. CHO-K1 KCNQ1, FluxOR thallium flux fluorescence; hits give high values. B-score at 10 µM. AID 2642, 2010. actives 1.3% (n = 310,000);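 active = compounds whose thallium flux B-score, printed positive for inhibition, exceeds three library SD while starting fluorescence stays within three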;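 also: channel opened by potassium depolarization with thallium stimulus after 20 min compound exposure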
# KCNK9 block: KCNK9 potassium channel inhibitors, primary screen, HEK293 cells, thallium flux; Potassium channel subfamily K member 9 (Homo sapiens), Q9NPC2; FluxOR thallium flux fluorescence; hits give low values; B-score at 10 µM; actives 1.2% (n = 310,000); AID 488922, 2010;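 active = ratio B-score over 3 SD below the library mean, with starting fluorescence within 5 SD of its mean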;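 also: negative B-score means less thallium flux so channel inhibition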
# KCNK3 block: human KCNK3 channel inhibitors, primary screen, CHO cells, FluxOR thallium flux, B-score. actives 0.84% (n = 340,000). Potassium channel subfamily K member 3 (Homo sapiens), O14649. FluxOR fluorescence; hits give low values. B-score at 10 µM. AID 602410, 2012;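 active = B-score under library mean minus 4 SD, starting fluorescence ratio at most library mean plus 5 SD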;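 also: more negative B-score means stronger inhibition of thallium flux through KCNK3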
# hERG protect: hERG rescue from dofetilide block, primary screen, cell-based, CHO-hERG, FluxOR thallium flux, dofetilide IC70; dofetilide IC70 present; actives 0.51% (n = 310,000); Voltage-gated inwardly rectifying potassium channel KCNH2 (Homo sapiens), Q12809; activation (rescue from dofetilide block), less the hit threshold, % at 10 µM;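 active = activation above the mean of controls blocked by dofetilide plus 5 SD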;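 also: thallium influx through hERG after potassium depolarization seen as dye fluorescence rise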
# KCNQ1 act: potentiators or activators of KCNQ1 channel, primary screen, cell-based, thallium flux, high-throughput; AID 2648, 2010; actives 0.35% (n = 310,000); Potassium voltage-gated channel subfamily KQT member 1 (Homo sapiens), P51787; CHO-K1 KCNQ1, thallium flux FluxOR fluorescence; hits give high values; B-score at 10 µM;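 active = fluorescence ratio B-score, a plate-corrected score, at least three library SD, with initial intensity B-score within 5 SD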
#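 assay system = CHO-K1 cells stably expressing KCNQ1 | medium = assay buffer, equal DMSO in all wells | timing = 37 °C overnight plating, 90-min dark dye load, 20-min compound pretreatment | measured by = kinetic FluxOR thallium fluorescence, 10-s 1-Hz baseline, 110-s post-stimulus read | measure = fluorescence change relative to baseline, converted to B score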
# KCNQ1 inh valid: KCNQ1 potassium channel inhibitors, confirmation, cell-based, Tl flux, duplicate; shares compounds with KCNQ1 block; KCNQ1 cell line, FluxOR thallium flux fluorescence; inhibition, % at 10 µM; actives 93% (n = 1,600);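 active = primary screen active, with duplicate mean exceeding buffer control mean plus 3 SD of buffer wells, cut at about 28% in these data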;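 also: 0% = buffer control ratio and 100% = XE991 inhibitor control ratio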
# CHO Tl flux: thallium flux effects in parental CHO cells, counter-screen for KCNQ1 inhibitor project, cell-based, Tl flux. shares compounds with KCNQ1 block. parental CHO-K1, FluxOR thallium flux fluorescence ratio; hits give low values; zero means no signal rise above baseline. fluorescence ratio (Tl flux) at 10 µM. actives 21% (n = 1,600);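 active = mean of duplicate thallium-flux fluorescence ratios in parental host cells more than 5 SD below the buffer control mean, cut at about 0.38 in these data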;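 also: ratio is peak minus minimum fluorescence divided by baseline fluorescence; actives read low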
# KCNQ1 ephys val: KCNQ1 channel inhibitors, confirmation, orthogonal assay, cell-based, automated electrophysiology; shares compounds with KCNQ1 block; KCNQ1-CHO cells, automated patch clamp current; calls only at 10 µM; actives 20% (n = 490);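 active = KCNQ1 current drop exceeding 3 SD of negative control wells, seen in both duplicate runs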;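 also: steady state current during a 2 s step from -80 to +40 mV; negative values mean current inhibition and positive values mean potentiation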
# KCNQ2 spec: KCNQ2 channel inhibition, selectivity assay for KCNQ1 inhibitor project, cell-based | shares compounds with KCNQ1 block | KCNQ2 cells, FluxOR thallium flux fluorescence | inhibition, % at 10 µM | actives 71% (n = 1,600) | AID 651746, 2012;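 active = mean percent inhibition of the KCNQ2 thallium signal more than 5 SD above the buffer-only control wells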;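 also: KCNQ2 expressed in CHO cells; 0% = buffer control wells and 100% = XE-991 inhibitor control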
# KCNQ1 KCNE1 spec: KCNQ1/KCNE1 channel inhibition, selectivity assay for KCNQ1 inhibitor project, CHO-K1 cells, thallium flux, FluxOR; shares compounds with KCNQ1 block; FluxOR thallium flux fluorescence; inhibition, % at 10 µM; actives 77% (n = 1,600); AID 652147, 2013;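 active = mean percent inhibition of duplicate wells above the buffer-only control mean plus 3 SD of those controls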;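 also: 0% = buffer only wells and 100% = XE-991 inhibitor control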
# Target sequence (P51787 whole entry, looked up): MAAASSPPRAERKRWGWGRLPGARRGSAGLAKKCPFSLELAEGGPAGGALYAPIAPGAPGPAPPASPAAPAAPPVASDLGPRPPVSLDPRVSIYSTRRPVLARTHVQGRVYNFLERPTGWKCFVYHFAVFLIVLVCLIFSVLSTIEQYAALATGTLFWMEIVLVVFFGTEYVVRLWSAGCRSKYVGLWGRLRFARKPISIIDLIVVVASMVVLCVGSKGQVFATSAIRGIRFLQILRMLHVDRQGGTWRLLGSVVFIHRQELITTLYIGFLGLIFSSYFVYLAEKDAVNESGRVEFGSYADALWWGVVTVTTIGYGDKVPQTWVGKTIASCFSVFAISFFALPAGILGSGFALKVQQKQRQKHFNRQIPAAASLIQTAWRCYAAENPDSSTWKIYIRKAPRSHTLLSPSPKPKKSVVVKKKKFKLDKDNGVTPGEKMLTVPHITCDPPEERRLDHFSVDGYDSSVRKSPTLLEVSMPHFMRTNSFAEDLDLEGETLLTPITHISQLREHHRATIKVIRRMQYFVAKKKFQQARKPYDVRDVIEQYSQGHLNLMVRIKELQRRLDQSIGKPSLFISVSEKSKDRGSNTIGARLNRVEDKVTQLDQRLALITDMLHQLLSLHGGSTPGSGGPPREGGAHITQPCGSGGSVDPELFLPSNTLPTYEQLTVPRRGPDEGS
# KCNK9 block conf: KCNK9 potassium channel inhibitors, confirmation, HEK293 cells, thallium flux, duplicate; shares compounds with KCNK9 block; FluxOR thallium flux fluorescence; inhibition, % at 10 µM; actives 43% (n = 4,900);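 active = thallium signal inhibited by more than 5 SD of the compound-free buffer control wells, on both duplicate plates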;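 also: 0% = assay buffer control wells without compound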
# Kir21 sel: mouse Kir2.1 channel inhibition, confirmation, selectivity assay for KCNK9 modulator project, cell-based, HEK293, thallium flux; inhibition, % at 10 µM; actives 4% (n = 4,900); Kir2.1 cells, FluxOR thallium flux fluorescence; shares compounds with KCNK9 block;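 active = thallium signal drop more than 5 SD beyond the mean of the no-compound control wells, seen in both duplicate plates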;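 also: signal is fluorescence rise after thallium addition divided by baseline fluorescence; plate controls were assay buffer only for no effect and full block by chlorpromazine control for full effect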
# KCNK9 uninduced: thallium flux in non-induced HEK293 cells, confirmation, counter-screen for KCNK9 inhibitor project, cell-based, second counter screen, non-induced KCNK9-HEK293; shares compounds with KCNK9 block; FluxOR thallium flux; inhibition, % at 10 µM; actives 40% (n = 4,900);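 active = thallium signal drop beyond 5 SD of the untreated control mean, on both duplicate plates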;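 also: plate controls were buffer only IC0 wells for no effect and SID17386958 at its maximal inhibitory level for full effect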
# KCNK3 inh conf: retest of human KCNK3 channel inhibitors, confirmation, CHO cells, FluxOR thallium flux, triplicate; shares compounds with KCNK3 block; FluxOR fluorescence; 0% buffer, 100% carvedilol maximal block; ratio percent of control, % at 10 µM; actives 99% (n = 2,400); AID 651638, 2012;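 active = ratio percent of control, averaged over triplicates, above buffer control mean plus 5 SD, cut at about 64% in these data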;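 also: ratio is the fluorescence rise from min to max over baseline after thallium stimulus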
# KCNK3 noninduced: thallium flux inhibition in non-induced cells, primary screen, counter-screen for KCNK3 inhibitor project, cell-based, non-induced KCNK3 line, FluxOR thallium, triplicate | shares compounds with KCNK3 block | non-induced KCNK3 parental cells; hits give low values | thallium flux ratio (lower = more inhibition) at 10 µM | actives 40% (n = 2,400) | AID 651747, 2012;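 active = thallium flux ratio, averaged over three wells, more than 5 SD below the buffer control mean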;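 also: host cells are CHO cells without KCNK3 induction; ratio is peak minus trough fluorescence over baseline then normalized to buffer controls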
# Starred values were filed as active, the others as inactive; i = inactive; x = no result shown; + = active, no number.
SMILES,KCNQ1 block,KCNK9 block,KCNK3 block,hERG protect,KCNQ1 act,KCNQ1 inh valid,CHO Tl flux,KCNQ1 ephys val,KCNQ2 spec,KCNQ1 KCNE1 spec,KCNK9 block conf,Kir21 sel,KCNK9 uninduced,KCNK3 inh conf,KCNK3 noninduced
CNc1nc(SCc2ccc(C)cc2)nc2c1CCCC2,10*,i,-10.8*,-8.7,i,129.5*,0.442,i,101.0%*,102.0%*,x,x,x,134.0*,0.148*
CCC(C)COC(=O)C(C#N)c1nc2ccccc2nc1N1CCCCC1 (stereo not given),8*,-11.2*,i,-22.6,i,123.0*,0.425,i,102.3%*,116.0%*,48.5%*,i,45.0%*,117.3*,0.144*
Cc1ccc(Cn2c(SCC(=O)N3CC(=O)Nc4ccccc43)nc3ccccc3c2=O)cc1,i,i,i,-2.1,i,x,x,x,x,x,i,i,i,x,x
CCOc1ccc(-c2nc(S(=O)(=O)c3ccccc3)c(N3CCC(C(N)=O)CC3)o2)cc1,i,i,i,-16.7,i,x,x,x,x,x,x,x,x,x,x
COc1ccc(NC(=O)CN(C)CC(=O)Nc2ccc3c(c2)CCC3)cc1,i,i,i,-7.9,i,x,x,x,x,x,x,x,x,x,x
O=C(Nc1ccc(Cl)c(Cl)c1)c1ccc(Cn2cc(Cl)cn2)cc1,8*,i,-11.7*,-6.8,i,111.5*,0.429,i,105.3%*,111.5%*,x,x,x,109.3*,i
COc1ccc2[nH]c3c(N4CCc5ccccc5C4)ncnc3c2c1,11*,i,-8.74*,-21.9,i,143.0*,0.252*,x,115.0%*,+,x,x,x,130.0*,0.116*
Cc1cccc(NS(=O)(=O)c2ccc(-n3cccn3)cc2)c1C,i,i,i,-7.2,i,x,x,x,x,x,x,x,x,x,x
CC12C=CC(=O)C=C1CCC1C2C(O)CC2(C)C1CCC2(O)C(=O)CO (stereo not given),x,x,i,x,x,x,x,x,x,x,x,x,x,x,x
COc1ccc(C(=O)C2CCCN(Cc3cccn3-c3nccs3)C2)cc1OC (stereo not given),i,i,i,-15.0,i,x,x,x,x,x,x,x,x,x,x
c1ccc(N2CCN(c3nc(NCc4ccco4)c4ccccc4n3)CC2)cc1,12*,i,-12*,-26.0,i,144.0*,0.352*,x,114.3%*,192.0%*,x,x,x,139.7*,0.11*
O=C(Cc1coc2ccc3ccccc3c12)NCc1ccccc1,i,i,i,-11.4,i,x,x,x,x,x,x,x,x,x,x
COc1cccc(NC(=O)Nc2ccc(C(C)(C)C)cc2)c1,13*,i,-12.6*,-30.4,i,152.5*,0.352*,x,109.3%*,+,x,x,x,133.7*,0.125*
CC(c1cccs1)N(Cc1ccco1)C(=O)Nc1ccc(Cl)c(Cl)c1 (stereo not given),19*,-13.8*,-10.9*,-9.8,i,145.5*,0.354*,x,115.7%*,+,59.5%*,i,44.5%*,122.0*,0.132*
CCOc1ccc(CCNC(=O)CSc2nn(-c3ccc(C)c(Cl)c3)c(=S)s2)cc1OCC,i,i,i,-11.6,i,x,x,x,x,x,i,i,i,x,x
CC(C)Cc1nc(N2CCN(C(=O)c3ccco3)CC2)c(C#N)c2c1CCCC2,11*,-16*,-10.2*,-8.9,i,116.0*,0.318*,x,116.7%*,i,34.0%*,i,28.5%*,66.0*,i
CC(C)[C@H](NC(=O)OCc1ccccc1)C(=O)OCC(=O)N1C(C)CCCC1C (stereo not given in full),x,x,i,x,x,x,x,x,x,x,x,x,x,x,x
CC(C)(C)c1ccc(C(=O)N2CCCC2c2cccs2)cc1 (stereo not given),i,i,i,-10.7,i,x,x,x,x,x,i,i,i,x,x
O=C(NCCSCc1ccco1)Nc1cc(Cl)cc(Cl)c1,8*,-8.24*,-13.2*,-18.8,i,134.5*,0.425,i,i,91.0%*,67.5%*,i,31.5%*,100.3*,i
COc1cc(C)ccc1NC(=O)Cc1csc(NC(=O)Nc2ccccc2OC)n1,17*,-8.83*,-13*,-21.7,i,115.0*,0.49,i,121.3%*,171.5%*,28.0%*,i,24.0%*,133.3*,i
CCOC(=O)Nc1nc(-c2ccccc2)c(C(=O)c2ccc(Cl)cc2)s1,7*,-14.6*,-8.74*,-11.6,i,97.5*,0.362*,x,94.0%*,171.0%*,39.5%*,i,42.0%*,124.7*,0.159*
